# This is a sample that favours compounds with a hit; in the whole collection about 1.6% have one here.
# RBBP9 inh: human RBBP9 inhibitors, primary screen, biochemical, fluorescence polarization, FP-Rh probe, HTS | inhibition, % at 7.94 µM | recombinant RBBP9 | AID 1515, 2009 | 0.2% of 220,000 active;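 active means inhibition above the campaign mean of all tested compounds plus 3 SD, cut at about 14% in these data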;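 further: plate controls were DMSO wells with RBBP9 for no effect and wells lacking RBBP9 protein for full effect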
#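 System: RBBP9 protein / Buffer or medium: Tris/NaCl buffer pH 8.0 with 0.1% Pluronic / Probe or stimulus: Serine-hydrolase probe FP-Rh, 375 nM pre-mixing / Dosing: 7.94 µM single dose, 0.794% DMSO / Times: enzyme-compound preincubation 30 min, then probe labeling 45 min, 25 °C / Technique: fluorescence polarization (mP), excitation 525 nm, emission 598 nm / Replication: singlicate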
# PABP polyA inh: PABP poly(A) RNA binding inhibitors, primary screen, biochemical, fluorescence polarization, uHTS | 1% of 290,000 active | Polyadenylate-binding protein 1 (Homo sapiens), P11940 | calls only at 35 µM;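 further: calls also rest on retests at 20 µM and on dose response follow-up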
# Target sequence (P11940 whole entry, looked up): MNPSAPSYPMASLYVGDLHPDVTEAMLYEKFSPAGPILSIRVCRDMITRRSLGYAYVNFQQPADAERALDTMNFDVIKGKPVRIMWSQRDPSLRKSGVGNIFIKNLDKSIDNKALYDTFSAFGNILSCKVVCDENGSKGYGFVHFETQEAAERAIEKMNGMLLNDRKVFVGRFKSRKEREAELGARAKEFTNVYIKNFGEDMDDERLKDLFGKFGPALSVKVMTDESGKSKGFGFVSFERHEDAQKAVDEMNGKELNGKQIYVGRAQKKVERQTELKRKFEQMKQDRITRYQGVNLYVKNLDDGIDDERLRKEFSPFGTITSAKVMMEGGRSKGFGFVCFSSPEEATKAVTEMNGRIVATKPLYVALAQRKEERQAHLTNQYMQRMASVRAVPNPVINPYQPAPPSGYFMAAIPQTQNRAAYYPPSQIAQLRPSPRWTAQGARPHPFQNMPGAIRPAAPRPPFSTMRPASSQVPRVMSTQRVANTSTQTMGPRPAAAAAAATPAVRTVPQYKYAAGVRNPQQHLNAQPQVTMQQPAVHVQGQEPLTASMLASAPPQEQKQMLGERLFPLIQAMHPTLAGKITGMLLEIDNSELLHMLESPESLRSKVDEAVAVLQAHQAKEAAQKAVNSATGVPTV
# MLLE-PAM2 inh: inhibitors of PABP1 MLLE–PAM2 peptide binding, primary screen, biochemical, fluorescence polarization, FITC-PAM2, GST-MLLE; inhibition, % at 20 µM; 0.36% of 360,000 active; in the data active means inhibition above about 35%, passing the limit was not always enough;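 further: plate controls were DMSO wells with GST-MLLE for no effect and wells lacking GST-MLLE protein for full effect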
# TCR-CD3 inh: inhibitors of human TCR-CD3 interaction, primary screen, biochemical, fluorescence, TAMRA-labeled TCR probe. T-cell receptor (TCR). AID 651800, 2012. inhibition, % at 9.4 µM. 0.37% of 360,000 active; in the data active means inhibition above about 19%;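 further: recombinant mutant TCR 2C K166C tagged with TAMRA read by polarization; 0% = receptor in buffer alone and 100% = receptor with positive control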
# eIF4H FP inh: human eIF4H binding inhibitors, primary screen, translation initiation inhibitor project, biochemical, uHTS, fluorescence polarization. AID 2012, 2009. eIF4H fluorescence polarization binding assay. 0.94% of 290,000 active. inhibition, % at 35 µM. Eukaryotic translation initiation factor 4H (Homo sapiens), Q15056;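 further: calls also rest on retests at 20 µM and on dose response follow-up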
# RBBP9 confirm: human RBBP9 inhibitors, retest, confirmation, biochemical, fluorescence polarization, FP-Rh probe, triplicate | 36% of 410 active | inhibition, % at 7.94 µM | recombinant RBBP9 | shares compounds with RBBP9 inh;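 active means inhibition above the hit cutoff derived for the primary screen, cut at about 15% in these data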;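 further: 0% = RBBP9 with DMSO and 100% = wells lacking RBBP9 protein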
# * marks the source's active call; other numbers are inactive results; i = inactive; ? = inconclusive; / = not tested or not shown; + = active, no number; ! = not confirmed by another sample. Unless noted, how the calls were made is not given here.
SMILES,RBBP9 inh,PABP polyA inh,MLLE-PAM2 inh,TCR-CD3 inh,eIF4H FP inh,others
CCN(CC)P(=O)(NC(=O)c1cccn1C)N(CC)CC,-6,?,-13,-8,4.4*,
O=C(NCCN1CCC2(CC1)C(=O)NCN2c1ccccc1)c1ccc(OC(F)(F)F)cc1,/,/,/,-5,/,
C=CCN1C(=O)/C(=C/c2cccs2)C(=O)NC1=S,-6,+,35,-46,67,
O=C1NC(=S)N(Cc2ccco2)C(=O)/C1=C\c1cccs1,-2,i,/,/,74,
C=C1C(O)(c2ccccc2)C2CC[N+]1(C)CC2 (stereo not given),-4,+,-127,0,-8,
CC(C)N1CCN(c2ccc(O)cc2)CC1,15*,i,-2,2,24,RBBP9 confirm=-1
Cc1ccc(-n2c(O)c(C=NCCN3CCNCC3)c(=O)[nH]c2=S)cc1,/,i,27,-8,1,
CC(C)[N+](C)(CCC(C(N)=O)(c1ccccc1)c1ccccc1)C(C)C,5,i,-28,5,12*,
CCN1/C(=C\C=C\C2=[N+](CC)c3ccccc3C2(C)C)C(C)(C)c2ccccc21,100*,?,i,/,?,RBBP9 confirm=-50
CCOC(=O)/C(CCCN(CC)CC)=N\O,-1,+,-123,-5,5,
O=C(Nc1ccccc1)N1Cc2cc(Br)ccc2-n2nncc2C1,/,/,/,-2,/,
CCOCCCn1c(N)c(C(=O)Nc2sc3c(c2C(=O)OC)CCCC3)c2nc3ccccc3nc21,-6,i,-2,-15,?,
Cc1ccc(C(=O)NCCN2CCC3(CC2)C(=O)NCN3c2ccccc2)cc1,/,/,/,-2,/,
Nc1ccc2c3c(cccc13)CC2,-5,+,93,12,70*,
COc1cccc(N2C(=O)NC(=O)/C(=C/c3ccc([N+](=O)[O-])s3)C2=O)c1,-20,+,14,-52,51,
C=C1N2CCC(CC2)C1(O)c1ccc(C)cc1 (stereo not given),-1,i,-9,4,-6,
O=C1CC(=O)N(c2cccc(C(F)(F)F)c2)C(=O)N1,/,i,-20,1,6,
N#CCCn1cc(C(=O)Nc2ccccc2Br)c(-c2ccc3c(c2)OCCO3)n1,-9,i,-9,2,+,
O=C1CC(=O)N(c2cccc(Br)c2)C(=O)N1,/,+,-37,-6,77,
O=C(NCCN1CCC2(CC1)C(=O)NCN2c1ccccc1)c1ccc(Cl)c(Cl)c1,/,/,/,1,/,
CCC(C)n1c(O)c(C=NC(C)c2ccccc2)c(=O)[nH]c1=S (stereo not given),16*,i,13,-5,15,RBBP9 confirm=2
CCOc1ccc(-n2c(O)c(C=NCCN3CCNCC3)c(=O)[nH]c2=O)cc1,5,+,1,/,+,
CN1OC[C@@H]2CN3C4(C[C@@H]21)c1ccccc1C3(c1ccccc1)c1ccccc14,/,/,/,-6,/,
Cc1ccc2[nH]c3c(c2c1)CN(C(=O)CN1C[C@H]2C[C@@H](C1)c1cccc(=O)n1C2)CC3,/,+,16,0,69,
Cc1ccc(OC(=O)N(C)C[C@H]2OCc3cnnn3CCCC(=O)N([C@H](C)CO)C[C@H]2C)cc1,/,/,/,1,/,
SMILES,RBBP9 inh,PABP polyA inh,MLLE-PAM2 inh,TCR-CD3 inh,eIF4H FP inh,others
OC1CN2CCCC(O)C2C1O (stereo not given),/,/,/,7,/,
O=c1[nH]c(=O)n(Cc2ccco2)c(O)c1C=NC1CC1,-3,i,2,2,-11,
COc1ccc2c3c1OC1C(O)C=CC4C(C2)[N+](C)(C)CCC341 (stereo not given),/,+,-32,7,48,
N#Cc1ccc2nc(-c3ccc(CN4CCC(n5c(=O)[nH]c6cc(Cl)ccc65)CC4)cc3)c(-c3ccccc3)nc2c1,/,/,/,8,/,
C[C@H]1CNCCN1c1ccc(N2CC[C@@H](O)C2)c(C#N)c1,/,/,/,-6,/,
CN1C2(C)c3ccccc3C1(c1ccccc1)c1ccccc12,/,/,/,6,/,
O=C(O)c1cccc2c1NC(C(=O)O)C1CC(Sc3ccccc3[N+](=O)[O-])C(Cl)C21 (stereo not given),6,i,34,37*,96,
CCOC(=O)c1c(NC(=O)c2c(N)n(CCCOC)c3nc4ccccc4nc23)sc2c1CCCC2,-5,+,4,5,?,
COc1ccccc1N1C(=O)NC(=O)/C(=C/c2ccc([N+](=O)[O-])s2)C1=O,1,+,/,-22,51*,
CN1CC[C@]23c4c5ccc(O)c4OC2[C@H](O)C=CC3[C@H]1C5 (stereo not given in full),/,/,0,4,/,
O=C(NCCN1CCC2(CC1)C(=O)NCN2c1ccccc1)c1ccc(F)cc1F,/,/,/,-3,/,
CCc1ccc2nc(N3CCC(C(=O)N4CCC5(CC4)OCCO5)CC3)sc2c1,-4,+,-8,-3,2.3*,
O=C(NCCN1CCC2(CC1)C(=O)NCN2c1ccccc1)c1ccccc1C(F)(F)F,/,/,/,2,/,
Nc1cc2nc3ccccc3nc2cc1N,3,+,97,10,91*,
Cc1cccc(OCCn2cccc2/C=C2/C(=O)NC(=O)N(Cc3ccco3)C2=O)c1,-7,+,-27,3,53*,
Cc1cc(N2CCNC[C@@H]2C)ccc1N1CC[C@@H](O)C1,/,/,/,5,/,
COC(=O)C1=Nc2ccccc2/C1=C\c1c(O)n(C)c(=O)n(C)c1=O,-6,+,-25,7,63,
CN1CCC2(CC1)C(C#N)=C(N)NC(S)=C2C#N,-4,+,-70,-23,55*!,
CN1CC[C@@H]2CN[C@H](c3ccccc3Br)C[C@@H]21,/,/,/,7,/,
NCCc1ccc(S(N)(=O)=O)cc1,-2,+,-2,-8,+,
O=C1NC(=S)NC(=O)C1=Cc1ccc2c(c1)CCN2CCCCl,-5,+,-23,/,68*,
Cc1cccc2nc(-c3ccccc3)c(-c3ccc(CN4CCC(n5c(=O)[nH]c6cc(Cl)ccc65)CC4)cc3)nc12,/,/,/,3,/,
Cc1ccccc1N1C(=O)NC(=O)/C(=C\c2ccc3c(c2)CCCN3Cc2ccccc2)C1=O,-12,i,65,-13,43,
CC(C)N(Cc1ccco1)/N=C/c1c(O)n(Cc2ccccc2)c(=O)[nH]c1=O,19*,i,-4,-8,-3,RBBP9 confirm=7
COC(=O)C1C(c2ccc(F)cc2)CC2CCC1N2C (stereo not given),/,/,/,-1,/,

# Compound activity deposited in PubChem by several laboratories.
